Tests used:
[1] = target: T1, Collagenase 3 (Homo sapiens, UniProt P45452)
[2] = target: T2, Interstitial collagenase (Homo sapiens, UniProt P03956); assay: In vitro inhibitory activity against matrix metalloprotease -1 (collagenase-1)
T2 sequence (P03956 whole entry): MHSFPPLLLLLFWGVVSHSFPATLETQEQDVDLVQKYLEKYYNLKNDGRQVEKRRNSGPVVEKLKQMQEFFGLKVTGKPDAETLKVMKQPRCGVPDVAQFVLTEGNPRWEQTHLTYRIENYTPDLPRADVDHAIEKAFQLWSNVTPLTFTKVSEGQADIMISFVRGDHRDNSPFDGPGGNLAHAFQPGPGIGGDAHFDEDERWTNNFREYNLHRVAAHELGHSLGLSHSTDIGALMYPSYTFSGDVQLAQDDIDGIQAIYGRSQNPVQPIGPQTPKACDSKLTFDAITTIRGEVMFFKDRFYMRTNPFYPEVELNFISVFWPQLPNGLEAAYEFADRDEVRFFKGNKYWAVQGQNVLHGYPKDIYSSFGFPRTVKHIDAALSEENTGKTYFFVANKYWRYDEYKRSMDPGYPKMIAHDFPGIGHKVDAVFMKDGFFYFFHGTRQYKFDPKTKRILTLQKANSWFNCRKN

[3] = target: 72 kDa type IV collagenase (Homo sapiens, UniProt P08253); assay: In vitro inhibitory activity against matrix metalloprotease -2 (gelatinase-A)
[4] = target: T3, Stromelysin-1 (Homo sapiens, UniProt P08254); assay: In vitro inhibitory activity against matrix metalloprotease -3 (stromelysin)
[5] = target: T4, Matrilysin (Homo sapiens, UniProt P09237); assay: In vitro inhibitory activity against matrix metalloprotease-7 (matrilysin, MMP-7)
T4 sequence (P09237 whole entry): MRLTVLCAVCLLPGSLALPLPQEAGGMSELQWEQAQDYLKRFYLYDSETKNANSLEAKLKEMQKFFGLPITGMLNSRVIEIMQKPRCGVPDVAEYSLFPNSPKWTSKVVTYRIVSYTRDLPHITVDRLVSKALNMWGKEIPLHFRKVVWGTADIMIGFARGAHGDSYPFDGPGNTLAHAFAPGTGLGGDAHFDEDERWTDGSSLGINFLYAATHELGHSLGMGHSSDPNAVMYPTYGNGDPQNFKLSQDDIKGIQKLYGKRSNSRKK
Outline: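 Human recombinant truncated enzymes, final MMP-1 8 nM, MMP-3 16 nM, MMP-7 2 nM. Quenched-fluorescence assay with Mca-Pro-Leu-Gly-Leu-Dpa-Ala-Arg-NH₂ (4 µM) in 50 mM Tris pH 7.5, 0.2 M NaCl, 5 mM CaCl₂, 0.02% Brij-35 at 25 °C. Fluorescence (ex 328/em 393 nm) read kinetically for 30 min.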

[6] = target: T1, Collagenase 3; assay: In vitro inhibitory activity against human recombinant matrix metalloprotease-13 (collagenase-3)
[7] = species on record: Rattus norvegicus; assay: Time over 100 ng/ml in fasted rats; settings: in vivo
[8] = target: T1, Collagenase 3; remark: listed apart in the source
[9] = target: T3, Stromelysin-1; assay: Inhibition of matrix metalloprotease-3 (stromelysin)
Outline: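 Human recombinant truncated MMP-3 (E. coli-expressed), 16 nM final, with fluorogenic substrate Mca-Pro-Leu-Gly-Leu-Dpa-Ala-Arg-NH₂ at 4 µM, 25 °C, in 50 mM Tris pH 7.5, 0.2 M NaCl, 5 mM CaCl₂, 0.02% Brij-35.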

[10] = Oral bioavailability measured by the ratio of […] area under concentration.; format: ADME, organism-based; settings: rat, in vivo
Outline: (§1)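 Single-compound study in male Sprague-Dawley rats, dosed intravenously and orally in a parallel-group design. Parameters were derived from mean plasma concentration-time profiles.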

[11] = Pharmacokinetic half time was determined intravenously in rats.; format: ADME, organism-based; settings: rat, in vivo, iv
Outline: as §1

[12] = Compound demonstarted an oral bioavailability of […]% with the half-life time as given in rats.; format: ADME, organism-based; settings: rat, in vivo
[13] = Mean (%CV) PK parameters for Vdss(mL/kg).; format: ADME, organism-based; settings: rat, in vivo; read-out: Vdss
Outline: as §1

[14] = Mean (%CV) PK parameters for CL(mL/min/kg).; format: ADME, organism-based; settings: rat, in vivo
Outline: as §1

T3 sequence (P08254 whole entry): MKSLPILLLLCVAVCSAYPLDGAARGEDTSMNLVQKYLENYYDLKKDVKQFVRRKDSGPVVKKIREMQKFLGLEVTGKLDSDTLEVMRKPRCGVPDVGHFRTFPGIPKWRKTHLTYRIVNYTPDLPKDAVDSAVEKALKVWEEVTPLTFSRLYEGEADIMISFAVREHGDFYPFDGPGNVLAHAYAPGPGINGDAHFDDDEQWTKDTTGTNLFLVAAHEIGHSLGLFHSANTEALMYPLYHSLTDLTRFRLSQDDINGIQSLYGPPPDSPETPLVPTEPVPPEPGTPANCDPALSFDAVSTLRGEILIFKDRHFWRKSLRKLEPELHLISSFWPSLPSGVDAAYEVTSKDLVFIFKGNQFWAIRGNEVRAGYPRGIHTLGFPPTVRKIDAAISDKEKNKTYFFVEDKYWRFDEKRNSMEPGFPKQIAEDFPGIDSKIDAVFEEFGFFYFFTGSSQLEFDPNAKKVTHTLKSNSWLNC
Sequence of 72 kDa type IV collagenase (P08253 whole entry): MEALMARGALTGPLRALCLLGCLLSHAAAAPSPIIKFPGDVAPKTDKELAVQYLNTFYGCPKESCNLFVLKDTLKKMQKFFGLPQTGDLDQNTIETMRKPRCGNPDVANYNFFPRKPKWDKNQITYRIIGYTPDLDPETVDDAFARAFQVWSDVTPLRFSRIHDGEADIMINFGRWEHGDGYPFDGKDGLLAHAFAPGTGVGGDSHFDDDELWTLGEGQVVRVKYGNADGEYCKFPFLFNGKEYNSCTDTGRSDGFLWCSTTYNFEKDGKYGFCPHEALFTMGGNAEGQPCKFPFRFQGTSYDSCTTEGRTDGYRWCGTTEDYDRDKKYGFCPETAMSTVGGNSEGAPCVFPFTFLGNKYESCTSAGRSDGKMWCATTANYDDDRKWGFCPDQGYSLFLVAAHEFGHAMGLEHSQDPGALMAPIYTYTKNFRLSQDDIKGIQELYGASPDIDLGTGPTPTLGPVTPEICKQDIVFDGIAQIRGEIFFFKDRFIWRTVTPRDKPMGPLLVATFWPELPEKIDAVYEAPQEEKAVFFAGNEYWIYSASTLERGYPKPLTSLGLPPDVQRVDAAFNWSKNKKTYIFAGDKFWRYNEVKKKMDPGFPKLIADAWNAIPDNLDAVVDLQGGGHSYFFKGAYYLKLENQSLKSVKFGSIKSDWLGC

Compound	IC50 [1]	IC50 [2]	IC50 [3]	IC50 [4]	IC50 [5]	IC50 [6]	Time over 100ng/ml [7]	IC50 [8]	IC50 [9]	bioavailability [10]	half-life [11]	half-life [12]	Vd [13]	clearance [14]
CCCCOc1ccc(S(=O)(=O)N2C[C@@H](N3CCS(=O)(=O)CC3)C[C@@H]2C(=O)NO)cc1	0.9 nM	> 1000 nM	7 nM	12 nM	3400 nM	–	–	–	–	–	–	–	–	–
CCCCOc1ccc(S(=O)(=O)N2C[C@@H](N3C(=O)NC(SC)C3=O)C[C@@H]2C(=O)NO)cc1 (stereo not given in full)	–	750 nM	49 nM	42 nM	850 nM	< 0.5 nM	–	–	–	–	–	–	–	–
CCCOc1ccc(S(=O)(=O)N2C[C@@H](N3CCOCC3)C[C@@H]2C(=O)NO)cc1	–	490 nM	–	7 nM	16500 nM	1 nM	4.5 h	–	–	–	–	–	–	–
COCCOc1ccc(S(=O)(=O)N2C[C@@H](N3C(=O)CN(C)C3=O)C[C@@H]2C(=O)NO)cc1	4.4 nM	1800 nM	1 nM	26 nM	9100 nM	–	0 h	–	–	–	–	–	–	–
COc1ccc(S(=O)(=O)N[C@H]2C[C@H](C(=O)NO)N(S(=O)(=O)c3ccc(OC)cc3)C2)cc1	–	350 nM	3 nM	36 nM	3000 nM	2 nM	–	–	–	–	–	–	–	–
C=CCN1CC(=O)N([C@H]2C[C@H](C(=O)NO)N(S(=O)(=O)c3ccc(OCCC)cc3)C2)C1=O	–	350 nM	0.8 nM	11 nM	2600 nM	0.4 nM	–	–	–	–	–	–	–	–
CCCN(C(=O)[C@@H](O)CCc1ccccc1)[C@H]1C[C@H](C(=O)NO)N(S(=O)(=O)c2ccc(OC)cc2)C1	–	260 nM	0.6 nM	12 nM	–	–	–	0.5 nM	–	–	–	–	–	–
COc1ccc(S(=O)(=O)N2C[C@@H](N(Cc3cccnc3)S(C)(=O)=O)C[C@@H]2C(=O)NO)cc1	–	74 nM	2 nM	6 nM	2700 nM	1 nM	0 h	–	–	–	–	–	–	–
CCCCOc1ccc(S(=O)(=O)N2C[C@@H](N3C(=O)CN(C)C3=O)C[C@@H]2C(=O)NO)cc1	–	–	–	–	1600 nM	–	0 h	–	2 nM	–	–	–	–	–
CCCCOc1ccc(S(=O)(=O)N2C[C@@H](N3CCOCC3)C[C@@H]2C(=O)NO)cc1	0.6 nM	920 nM	4 nM	5 nM	5400 nM	–	3.5 h	–	–	6%	0.4 h	1.7 h	0.408 L/kg	30 mL/min/kg
CCCCOc1ccc(S(=O)(=O)N2C[C@@H](N3C(=O)NC(C)(C)C3=O)C[C@@H]2C(=O)NO)cc1	< 0.5 nM	780 nM	2 nM	3 nM	450 nM	–	–	–	–	–	–	–	–	–
C=CCN1CC(=O)N([C@H]2C[C@H](C(=O)NO)N(S(=O)(=O)c3ccc(OCCCC)cc3)C2)C1=O	–	480 nM	–	7 nM	1000 nM	0.4 nM	4 h	–	–	–	–	–	–	–

From ChEMBL document CHEMBL1133563, “Development of new hydroxamate matrix metalloproteinase inhibitors derived from functionalized 4-aminoprolines” (J Med Chem, 2000)
